Experimental data from different studies.
Each line is one published result; the experiments were not run side by side.
Target: Muscarinic acetylcholine receptor M1 (CHRM1, Homo sapiens, UniProt P11229)
Concentration: 10 µM
One construct used (P11229 1-460): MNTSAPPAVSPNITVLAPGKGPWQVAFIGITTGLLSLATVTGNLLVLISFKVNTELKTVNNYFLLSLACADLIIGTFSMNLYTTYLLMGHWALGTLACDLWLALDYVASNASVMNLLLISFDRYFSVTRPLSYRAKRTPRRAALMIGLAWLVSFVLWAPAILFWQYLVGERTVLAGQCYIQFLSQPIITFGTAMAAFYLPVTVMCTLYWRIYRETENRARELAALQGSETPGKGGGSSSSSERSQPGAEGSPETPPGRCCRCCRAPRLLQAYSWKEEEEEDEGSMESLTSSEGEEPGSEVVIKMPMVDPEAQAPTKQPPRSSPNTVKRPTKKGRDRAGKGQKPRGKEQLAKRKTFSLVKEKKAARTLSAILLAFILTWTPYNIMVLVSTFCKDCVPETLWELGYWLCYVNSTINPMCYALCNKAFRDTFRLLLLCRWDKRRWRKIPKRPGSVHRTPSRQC

Compound	assay	inhibition [%]
COc1ccc2cc(OCC3(C(=O)O)CN(C(=O)c4ccc(F)cc4)C3)ccc2c1	ligand displacement	-0.03
COCc1c(-c2cc3cc(C)cc(OC)c3s2)c2c(N)ncnn2c1CN1CCNC(=O)C1	ligand displacement, radioligand	6
CS(=O)(=O)c1cc(C2(NC(=O)c3cncc4c3cnn4-c3ccc(F)cc3)CC2)ccn1	cell-free assay	-14.8
CCN(CC)CCCC[C@H](NC(=O)[C@H](CC(C)C)NC(=O)[C@H](C)NC(=O)[C@H](Cc1ccccc1)NC(=O)c1ccc(C(C)(C)C)cc1)C(=O)N[C@@H](CO)C(=O)OC	ligand displacement, radioligand	1
Clc1ccc2c(C3CCN(CCc4c[nH]c5ccccc45)CC3)c[nH]c2c1	ligand displacement, radioligand	31
C[C@H](C(=O)N[C@H]1COc2ccccc2[C@@H]1S(C)(=O)=O)c1ccc(F)cc1	cell-free assay	-7
CN1CC[C@]2(C)c3cc(OC(=O)Nc4ccccc4)ccc3N(C)[C@H]12	ligand displacement, radioligand	0
c1ccc(C(NCCNC(c2ccccc2)c2ccccc2)c2ccccc2)cc1	cell-free assay	21
CC(C)N1CCC[C@H]1CNC(=O)c1cn(C2CCCC2)c(=O)c2c1c1ccccc1n2C	ligand displacement, radioligand	-1
